Experimental data from ChEMBL document CHEMBL1157968, “Chemical and cytotoxic constituents from the leaves of Cinnamomum kotoense” (2006).

Legend:
Format in all cases: functional
[1] = tested on: HeLa; experiment: Cell cycle arrest in human HeLa cells assessed as S phase accumulation at 100 uM after 24 hrs by FACS
Outline: (§1)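 HeLa cells seeded 5 × 10^5 per dish 48 h ahead in DMEM with 10% FCS, then exposed to compound for 24 h (DMSO 0.1% final). Adherent and floating cells pooled, fixed in PBS-MeOH (1:2) at 4 °C for at least 18 h, and stained with PI (50 µg/mL) plus RNase A for 30 min at room temperature. Flow cytometry at 488 nm excitation, doublets gated out; phase percentages taken from DNA histograms.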

[2] = tested on: HeLa; experiment: Cell cycle arrest in human HeLa cells pretreated with 100 uM Boc-Asp(OMe)-fmk for 1 hr assessed as G2/M phase accumulation at 100 uM after 24 hrs by FACS
Outline: (§2)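 HeLa cells pretreated for 1 h with the listed agent (10 mM GSH ethyl ester, 10 µM dexamethasone, 10 µM pifithrin, 100 µM Boc-Asp(OMe)-fmk or 5 µM cyclosporin A), then given 100 µM compound for 24 h. Cells fixed in PBS-MeOH, stained with PI/RNase and analysed by flow cytometry for DNA content. At least three experiments, one representative shown.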

[3] = tested on: HeLa; experiment: Induction of apoptosis in human HeLa cells assessed as increase p53 expression at 100 uM after 24 hrs by FACS
Outline: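 HeLa seeded at 5 × 10^5 cells/dish 48 h before, in DMEM with 10% FCS; medium renewed at 60% confluence, then 100 µM agent (0.1% DMSO final) for 0–24 h. Pooled floating and adherent cells fixed in 1% paraformaldehyde (15 min, 4 °C), permeabilized in 70% EtOH (30 min, 4 °C), then FITC-conjugated mouse anti-p53 mAb (1 h, 37 °C), PI/RNase counterstain; flow cytometry, % p53-positive cells; ≥3 experiments.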

[4] = tested on: HeLa; experiment: Induction of apoptosis in human HeLa cells assessed as increase p53 expression at 100 uM after 12 hrs by FACS
Outline: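 Cells at 60% confluence were exposed to 100 µM for 0–24 h. Floating and adherent cells were fixed in 1% paraformaldehyde (15 min, 4 °C) and permeabilized in 70% EtOH. They were stained with FITC-anti-p53 monoclonal antibody for 1 h at 37 °C, then with PI/RNase. Flow cytometry gave the percentage of p53-positive cells.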

[5] = tested on: HeLa; experiment: Induction of apoptosis in human HeLa cells assessed as increase in intracellular hydrogen peroxide level at 100 uM after 24 hrs by FACS relative to untreated control
Outline: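 HeLa cells at 80% confluence were refed and exposed to 100 µM for 1, 3 or 24 h. They were loaded with 10 µM DCFH-DA for 30 min in the dark, trypsinized and resuspended in PBS. DCF fluorescence was measured by flow cytometry and expressed as fold versus untreated cells. At least three experiments.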

[6] = tested on: HeLa; experiment: Cell cycle arrest in human HeLa cells assessed as G2/M phase accumulation at 100 uM after 24 hrs by FACS; outline: as §1
[7] = tested on: HeLa; experiment: Cell cycle arrest in human HeLa cells pretreated with 10 mM glutathione ethyl ester for 1 hr assessed as G1 phase accumulation at 100 uM after 24 hrs by FACS; outline: as §2
[8] = tested on: HeLa; experiment: Cell cycle arrest in human HeLa cells pretreated with 10 mM glutathione ethyl ester for 1 hr assessed as subG1 phase accumulation at 100 uM after 24 hrs by FACS; outline: as §2
[9] = tested on: HeLa; experiment: Cell cycle arrest in human HeLa cells pretreated with 10 uM pifithrin-alpha for 1 hr assessed as G2/M phase accumulation at 100 uM after 24 hrs by FACS; outline: as §2
[10] = tested on: HeLa; experiment: Cell cycle arrest in human HeLa cells pretreated with 100 uM Boc-Asp(OMe)-fmk for 1 hr assessed as G1 phase accumulation at 100 uM after 24 hrs by FACS; outline: as §2
[11] = tested on: HeLa; experiment: Induction of apoptosis in human HeLa cells assessed as number of cells with decreased mitochondrial membrane potential at 100 uM after 3 hrs by measuring rhodamine 123 fluorescence intensity; set-up: scale not given: the % may be the effect or the level left
Outline: (§3)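 Cells in DMEM/10% FCS, medium renewed at 80% confluence, then 100 µM agent (0.1% DMSO final) for 1–24 h. Stained with 5 µM rhodamine 123 for 30 min in the dark, washed, trypsinized and resuspended in PBS; flow cytometry, percentage of cells with weak rhodamine 123 staining (reduced ΔΨm); at least three experiments, representative shown.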

[12] = tested on: HeLa; experiment: Induction of apoptosis in human HeLa cells pretreated with 100 uM Boc-Asp(OMe)-fmk for 1 hr at 100 uM after 24 hrs by TUNEL assay
Outline: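 HeLa in DMEM/10% FCS, untreated or pretreated 1 h with listed inhibitor, then 100 µM agent (0.1% DMSO final) for 24 h. Pooled cells fixed in 1% paraformaldehyde (30 min, 4 °C), 70% EtOH (30 min, −20 °C); strand breaks labelled with TdT/fluorescein-BrdUTP (1 h, 37 °C), PI/RNase counterstain; flow cytometry, % apoptotic cells; ≥3 experiments.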

[13] = tested on: HeLa; experiment: Induction of apoptosis in human HeLa cells assessed as number of cells with decreased mitochondrial membrane potential at 100 uM after 1 hr by measuring rhodamine 123 fluorescence intensity; set-up: scale not given: the % may be the effect or the level left; outline: as §3
[14] = tested on: HeLa; experiment: Cell cycle arrest in human HeLa cells assessed as subG1 phase accumulation at 100 uM after 24 hrs by FACS; outline: as §1
[15] = tested on: HeLa; experiment: Cell cycle arrest in human HeLa cells pretreated with 10 uM Dexamethasone for 1 hr assessed as S phase accumulation at 100 uM after 24 hrs by FACS; outline: as §2
[16] = tested on: HeLa; experiment: Cell cycle arrest in human HeLa cells assessed as G1 phase accumulation at 25 uM after 24 hrs by FACS; outline: as §1
[17] = tested on: HeLa; experiment: Induction of apoptosis in human HeLa cells assessed as increase caspase 3/7 activities at 100 uM after 24 hrs by FACS relative to control
Outline: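 After 3–24 h exposure at 100 µM, HeLa cells were trypsinized. 1 × 10^6 cells in DMEM were mixed 1:1 with Z-DEVD-R110 substrate reagent and incubated 1 h at 37 °C, then washed. Released R110 read per cell by flow cytometry (ex 488/em 520 nm) and expressed as fold over untreated cells. At least three runs.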

In the case of `CCCCCCCCCCCCC/C=C(/C(=O)OC)[C@@H](O)C(C)=O` [SECOKOTOMOLIDE A], the Activity [1] is reported as 28.7%, the Activity [2] is reported as 25.7% and the Activity [3] is reported as 28.8%. For the same molecule, the Activity [4] was 2.3%, the “fold change (FC)” value [5] was 3.9 and the Activity [6] was 31%. The Activity [7] was 80%, the Activity [8] was 11.3% and the Activity [9] was 0%. It also gave an Activity [10] of 60.6%, an Activity [11] of 2.2% and an Activity [12] of 39%. The Activity [13] was 1.4%, the Activity [14] was 75% and the Activity [15] was 33.8%. For the same molecule, the Activity [16] was 55.2% and the “fold change (FC)” value [17] was 1.7.
